Laboratory results as given in ChEMBL document CHEMBL3853331, “Preparation, Antiepileptic Activity, and Cardiovascular Safety of Dihydropyrazoles as Brain-Penetrant T-Type Calcium Channel Blockers” (J Med Chem, 2016).
Converted amounts (≈) assume the structure as drawn.

Key:
[1] = molecular target: Voltage-dependent T-type calcium channel subunit alpha-1H (Homo sapiens, UniProt O95180); assay: Inhibition of recombinant T-type calcium channel Cav3.2 (unknown origin) expressed in HEK293 cells assessed as inhibition of CaCl2-induced calcium influx preincubated for 3 mins prior CaCl2 addition by Fluo-4-AM dye-based FLIPR assay; assay type: cell-based
Chain of Voltage-dependent T-type calcium channel subunit alpha-1H (O95180 whole entry): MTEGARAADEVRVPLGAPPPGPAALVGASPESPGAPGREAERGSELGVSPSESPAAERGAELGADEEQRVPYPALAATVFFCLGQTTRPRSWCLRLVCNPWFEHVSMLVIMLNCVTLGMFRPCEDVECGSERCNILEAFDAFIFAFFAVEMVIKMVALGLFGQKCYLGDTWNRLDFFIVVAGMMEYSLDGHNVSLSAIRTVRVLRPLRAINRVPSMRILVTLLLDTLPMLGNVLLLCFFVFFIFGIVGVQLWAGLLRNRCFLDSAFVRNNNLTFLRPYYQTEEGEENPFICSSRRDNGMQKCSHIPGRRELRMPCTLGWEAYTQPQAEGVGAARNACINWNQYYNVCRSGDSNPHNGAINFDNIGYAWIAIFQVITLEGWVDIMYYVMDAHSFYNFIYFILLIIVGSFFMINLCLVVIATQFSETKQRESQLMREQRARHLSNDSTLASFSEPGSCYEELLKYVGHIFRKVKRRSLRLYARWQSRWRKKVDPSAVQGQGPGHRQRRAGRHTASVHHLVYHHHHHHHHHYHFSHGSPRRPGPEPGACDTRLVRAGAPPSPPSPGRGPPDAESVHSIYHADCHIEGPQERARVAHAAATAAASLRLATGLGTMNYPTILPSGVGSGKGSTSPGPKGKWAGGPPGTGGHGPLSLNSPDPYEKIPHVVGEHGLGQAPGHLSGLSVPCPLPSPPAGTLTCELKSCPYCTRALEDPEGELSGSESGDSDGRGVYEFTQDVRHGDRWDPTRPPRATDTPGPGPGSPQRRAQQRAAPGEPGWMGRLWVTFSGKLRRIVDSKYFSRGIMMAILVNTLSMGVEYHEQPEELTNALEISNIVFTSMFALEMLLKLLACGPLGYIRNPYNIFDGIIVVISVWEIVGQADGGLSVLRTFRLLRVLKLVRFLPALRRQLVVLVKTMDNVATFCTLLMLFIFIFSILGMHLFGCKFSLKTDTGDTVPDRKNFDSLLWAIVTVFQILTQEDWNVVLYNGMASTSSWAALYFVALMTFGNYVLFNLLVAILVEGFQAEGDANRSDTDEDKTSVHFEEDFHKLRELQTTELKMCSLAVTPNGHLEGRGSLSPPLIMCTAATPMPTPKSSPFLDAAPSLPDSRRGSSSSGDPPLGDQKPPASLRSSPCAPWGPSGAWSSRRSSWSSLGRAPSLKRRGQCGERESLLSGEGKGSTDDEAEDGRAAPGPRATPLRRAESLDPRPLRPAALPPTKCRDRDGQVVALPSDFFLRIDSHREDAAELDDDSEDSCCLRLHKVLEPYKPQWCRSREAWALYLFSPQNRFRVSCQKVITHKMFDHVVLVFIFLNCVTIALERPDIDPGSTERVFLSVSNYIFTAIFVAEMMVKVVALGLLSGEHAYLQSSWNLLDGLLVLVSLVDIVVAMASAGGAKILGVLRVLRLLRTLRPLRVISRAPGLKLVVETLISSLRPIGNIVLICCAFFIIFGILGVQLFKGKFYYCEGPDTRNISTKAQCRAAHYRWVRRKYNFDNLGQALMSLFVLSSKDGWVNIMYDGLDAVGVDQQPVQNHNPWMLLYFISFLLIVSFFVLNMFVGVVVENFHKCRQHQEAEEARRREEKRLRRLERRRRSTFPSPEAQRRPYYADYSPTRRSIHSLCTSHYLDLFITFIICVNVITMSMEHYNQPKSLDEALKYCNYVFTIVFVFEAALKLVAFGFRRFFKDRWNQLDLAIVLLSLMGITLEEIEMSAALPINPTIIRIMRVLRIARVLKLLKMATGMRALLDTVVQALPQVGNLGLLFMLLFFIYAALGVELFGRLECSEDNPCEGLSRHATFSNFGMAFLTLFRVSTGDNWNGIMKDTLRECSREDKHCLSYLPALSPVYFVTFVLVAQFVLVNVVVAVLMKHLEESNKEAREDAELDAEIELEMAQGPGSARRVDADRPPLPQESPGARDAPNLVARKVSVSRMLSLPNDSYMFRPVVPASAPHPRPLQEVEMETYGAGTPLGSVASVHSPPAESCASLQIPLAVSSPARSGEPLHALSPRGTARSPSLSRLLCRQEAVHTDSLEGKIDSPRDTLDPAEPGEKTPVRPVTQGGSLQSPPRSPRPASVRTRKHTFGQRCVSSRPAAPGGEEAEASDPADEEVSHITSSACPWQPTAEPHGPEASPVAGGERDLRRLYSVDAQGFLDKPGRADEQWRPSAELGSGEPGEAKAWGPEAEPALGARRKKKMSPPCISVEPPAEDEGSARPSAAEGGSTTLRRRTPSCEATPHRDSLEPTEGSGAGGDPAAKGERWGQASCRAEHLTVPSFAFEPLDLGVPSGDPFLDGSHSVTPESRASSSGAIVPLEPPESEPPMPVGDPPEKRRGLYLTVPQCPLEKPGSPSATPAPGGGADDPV
Procedure, shortened: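 HEK293 cells stably expressing Cav3.2, plated overnight at 37°C, loaded 1 h at 37°C with 3 µM Fluo-4-AM in HBSS/Hepes pH 7.4, then washed. Compound in TEAC buffer (100 mM tetraethylammonium chloride, pH 7.2), 3-fold series from 10 µM to 0.05 nM, 3 min before CaCl2 to a final 10 mM. IC50 fitted sigmoidally to the fluorescence AUC against vehicle signal; mean of at least two independent experiments.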

[2] = molecular target: Voltage-dependent L-type calcium channel subunit alpha-1C (Homo sapiens, UniProt Q13936); assay: Inhibition of recombinant […] calcium channel Cav1.2 (unknown origin) expressed in HEK293 cells assessed as inhibition of Kcl-induced calcium influx preincubated for 3 mins prior CaCl2 addition by Fluo-4-AM dye-based FLIPR assay; assay type: cell-based
Chain of Voltage-dependent L-type calcium channel subunit alpha-1C (Q13936 whole entry): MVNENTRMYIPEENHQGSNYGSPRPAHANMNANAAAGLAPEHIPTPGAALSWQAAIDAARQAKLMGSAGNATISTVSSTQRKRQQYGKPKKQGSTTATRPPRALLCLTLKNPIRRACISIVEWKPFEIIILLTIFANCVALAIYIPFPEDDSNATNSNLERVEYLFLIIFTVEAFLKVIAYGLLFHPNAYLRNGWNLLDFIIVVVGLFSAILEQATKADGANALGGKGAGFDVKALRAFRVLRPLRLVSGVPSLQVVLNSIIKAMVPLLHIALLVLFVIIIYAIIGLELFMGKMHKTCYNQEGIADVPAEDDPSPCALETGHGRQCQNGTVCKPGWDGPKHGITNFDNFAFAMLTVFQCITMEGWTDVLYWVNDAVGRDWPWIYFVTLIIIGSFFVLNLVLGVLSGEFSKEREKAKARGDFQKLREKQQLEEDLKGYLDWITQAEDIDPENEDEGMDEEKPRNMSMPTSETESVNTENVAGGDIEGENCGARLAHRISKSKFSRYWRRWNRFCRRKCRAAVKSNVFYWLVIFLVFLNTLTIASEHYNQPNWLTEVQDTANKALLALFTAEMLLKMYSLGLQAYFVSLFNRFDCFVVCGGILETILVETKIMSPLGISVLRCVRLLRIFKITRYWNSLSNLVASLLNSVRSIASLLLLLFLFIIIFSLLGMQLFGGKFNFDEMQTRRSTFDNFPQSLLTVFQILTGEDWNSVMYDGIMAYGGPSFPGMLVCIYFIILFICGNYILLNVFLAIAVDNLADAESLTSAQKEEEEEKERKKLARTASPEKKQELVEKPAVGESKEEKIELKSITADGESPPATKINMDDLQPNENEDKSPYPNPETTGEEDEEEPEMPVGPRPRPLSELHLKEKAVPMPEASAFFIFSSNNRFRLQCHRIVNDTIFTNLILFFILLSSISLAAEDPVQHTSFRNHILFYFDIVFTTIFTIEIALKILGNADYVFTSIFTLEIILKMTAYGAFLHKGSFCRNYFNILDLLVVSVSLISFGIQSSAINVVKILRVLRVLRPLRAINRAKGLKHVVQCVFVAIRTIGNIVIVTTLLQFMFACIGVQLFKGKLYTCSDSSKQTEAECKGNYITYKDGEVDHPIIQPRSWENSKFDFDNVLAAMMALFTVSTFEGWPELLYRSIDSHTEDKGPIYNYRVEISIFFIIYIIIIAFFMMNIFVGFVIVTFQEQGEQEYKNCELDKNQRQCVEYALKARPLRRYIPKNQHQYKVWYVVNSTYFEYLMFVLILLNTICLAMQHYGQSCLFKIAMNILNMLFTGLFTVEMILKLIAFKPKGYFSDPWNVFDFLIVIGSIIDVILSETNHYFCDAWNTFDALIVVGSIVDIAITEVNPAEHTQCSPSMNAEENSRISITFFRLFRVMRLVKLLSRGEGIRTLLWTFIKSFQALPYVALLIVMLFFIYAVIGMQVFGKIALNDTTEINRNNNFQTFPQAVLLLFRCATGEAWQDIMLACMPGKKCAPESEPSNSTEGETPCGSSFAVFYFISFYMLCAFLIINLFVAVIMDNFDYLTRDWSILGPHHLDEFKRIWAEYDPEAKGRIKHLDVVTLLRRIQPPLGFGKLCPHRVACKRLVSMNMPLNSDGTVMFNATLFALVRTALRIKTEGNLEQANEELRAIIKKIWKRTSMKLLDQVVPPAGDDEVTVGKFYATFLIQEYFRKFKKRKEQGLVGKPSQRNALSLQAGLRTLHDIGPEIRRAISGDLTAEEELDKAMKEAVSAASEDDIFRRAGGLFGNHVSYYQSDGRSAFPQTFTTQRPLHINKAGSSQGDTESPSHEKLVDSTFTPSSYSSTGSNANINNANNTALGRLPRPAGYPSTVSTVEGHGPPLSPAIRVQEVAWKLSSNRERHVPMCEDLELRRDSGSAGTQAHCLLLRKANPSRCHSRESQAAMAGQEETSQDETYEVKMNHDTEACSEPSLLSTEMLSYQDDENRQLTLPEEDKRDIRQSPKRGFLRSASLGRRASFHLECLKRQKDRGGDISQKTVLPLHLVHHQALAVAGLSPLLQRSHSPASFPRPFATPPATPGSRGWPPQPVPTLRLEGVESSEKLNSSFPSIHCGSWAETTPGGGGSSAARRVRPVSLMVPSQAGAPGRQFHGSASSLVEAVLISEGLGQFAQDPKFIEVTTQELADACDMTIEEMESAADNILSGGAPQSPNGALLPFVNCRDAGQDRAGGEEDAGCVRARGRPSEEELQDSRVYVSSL
Procedure, shortened: (§1)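 HEK293 cells stably expressing the channel, seeded overnight and loaded 1 h at 37°C with 3 µM Fluo-4-AM. Compounds given as a 3-fold dilution series from 10 µM to 0.05 nM and incubated 3 min. For T-type channels, dilutions in TEAC buffer and stimulation with 10 mM final CaCl2. For Cav1.2, dilutions in assay buffer and stimulation with 20 mM final KCl. IC50 from area under the fluorescence trace against vehicle; mean of at least two experiments.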

[3] = Aqueous solubility of the compound at pH 4 by UV-HPLC method; assay type: physicochemical
Procedure, shortened: (§2)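 Compound dispensed from a 10 mM DMSO stock and the solvent evaporated. Residue stirred 24 h at room temperature in buffer: citrate (55 mM) pH 4.0 or phosphate (67 mM) pH 7.0. Mixture filtered by centrifugation. Filtrate concentration measured by HPLC-UV against calibration solutions.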

[4] = Aqueous solubility of the compound at pH 7 by UV-HPLC method; assay type: physicochemical; procedure, shortened: as §2
MDR1 [5] = assay: Apparent permeability across apical to basolateral side in MDCK cells expressing MDR1 (unknown origin) at 1 uM; assay type: ADME, cell-based, Canis lupus familiaris; settings: dog
Procedure, shortened: (§3)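 MDR1-transfected MDCK cell monolayers. Compound tested at 1 µM. Apparent permeability measured in both directions, apical to basolateral and basolateral to apical. Efflux ratio taken from the two directional permeabilities.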

MDR1 [6] = assay: Apparent permeability across basolateral to apical side in MDCK cells expressing MDR1 (unknown origin) at 1 uM; assay type: ADME, cell-based, Canis lupus familiaris; settings: dog; procedure, shortened: as §3
MDR1 [7] = assay: Efflux ratio of permeability in MDCK cells expressing MDR1 (unknown origin); assay type: ADME, cell-based, Canis lupus familiaris; settings: dog; procedure, shortened: as §3
[8] = molecular target: Voltage-gated inwardly rectifying potassium channel KCNH2 (Homo sapiens, UniProt Q12809); assay: Inhibition of human ERG expressed in CHO cells assessed as potassium tail current measured at -40 mV holding potential after 3 mins by QPatch clamp assay; assay type: cell-based
Procedure, shortened: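 CHO cells stably expressing hERG, automated QPatch recording. 500-ms depolarization to +20 mV from a holding potential of -80 mV. K+ tail current measured at -40 mV. Effect read 3 min after application.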

[9] = molecular target: Voltage-dependent T-type calcium channel subunit alpha-1I (Homo sapiens, UniProt Q9P0X4); assay: Inhibition of T-type calcium channel Cav3.3 (unknown origin) expressed in HEK293 cells assessed as calcium influx by Fluo-4-AM dye-based FLIPR assay; assay type: cell-based; procedure, shortened: as §1
[10] = molecular target: Voltage-dependent T-type calcium channel subunit alpha-1G (Homo sapiens, UniProt O43497); assay: Inhibition of T-type calcium channel Cav3.1 (unknown origin) expressed in HEK293 cells assessed as calcium influx by Fluo-4-AM dye-based FLIPR assay; assay type: cell-based; procedure, shortened: as §1

| Structure (SMILES) | IC50 [1] | IC50 [2] | further results |
| --- | --- | --- | --- |
| CN(C)CCOc1ccc(C2(CCO)CC(c3ccccc3)=NN2C(=O)Nc2ccc(F)cc2)cc1 (stereo not given) | > 5300 nM | > 10000 nM |  |
| CC(C)NC(=O)N1N=C(c2ccc(Br)cc2)CC1c1ccc(F)cc1 (stereo not given) | 382 nM | 2360 nM |  |
| COc1ccc([C@@]2(CCO)CC(c3cccnc3)=NN2C(=O)Nc2ccc(Br)cc2)cc1 | > 10000 nM |  |  |
| Cc1ccc(C2(CCN(C)C)CC(c3ccccc3)=NN2C(=O)Nc2ccc(F)cc2)cc1 (stereo not given) | 240 nM | 2200 nM | solubility [3]: 42 µg/mL (≈ 94.5 µM); solubility [4]: 30 µg/mL (≈ 67.5 µM) |
| COCC1(c2ccc(C)cc2)CC(c2ccccc2)=NN1C(=O)Nc1ccc(F)cc1 (stereo not given) | 350 nM | > 10000 nM |  |
| O=C(c1ccccc1)N1N=C(c2ccc(Br)cc2)CC1c1ccc(F)cc1 (stereo not given) | 5390 nM | > 10000 nM |  |
| O=C(Nc1ccccc1)N1N=C(c2ccc(Br)cc2)CC1c1ccc(F)cc1 (stereo not given) | 68 nM | > 10000 nM | IC50 [8]: > 10000 nM |
| O=C(Nc1ccc(F)cc1)N1N=C(c2ccccc2)CC1c1ccc(F)cc1 (stereo not given) | 25 nM | > 10000 nM | solubility [3]: < 1 µg/mL; solubility [4]: < 1 µg/mL |
| CC1=NN(C(=O)Nc2ccc(F)cc2)C(c2ccc(F)cc2)C1 (stereo not given) | 900 nM | > 10000 nM |  |
| O=C(NCCc1ccccc1)N1N=C(c2ccc(Br)cc2)CC1c1ccc(F)cc1 (stereo not given) | 420 nM | 1880 nM |  |
| O=C(Nc1ccc(F)cc1)N1N=C(c2ccc(Br)cc2)CC1c1ccc(F)cc1 (stereo not given) | 16 nM | > 10000 nM | solubility [3]: < 1 µg/mL |
| COCCOc1ccc(C2(CCO)CC(c3ccccc3)=NN2C(=O)Nc2ccc(F)cc2)cc1 (stereo not given) | 60 nM | 6300 nM | solubility [3]: 8 µg/mL (≈ 16.8 µM); solubility [4]: 8 µg/mL (≈ 16.8 µM) |
| Cc1ccc(C2(CCO)CC(c3ccncc3)=NN2C(=O)Nc2ccc(F)cc2)cc1 (stereo not given) | 330 nM | 8600 nM | solubility [3]: 193 µg/mL (≈ 461 µM); solubility [4]: 35 µg/mL (≈ 83.6 µM) |
| CS(=O)(=O)c1ccc(C2(CCO)CC(c3ccccc3)=NN2C(=O)Nc2ccc(F)cc2)cc1 (stereo not given) | 420 nM | > 10000 nM | Papp A→B at 1 µM (MDR1 [5]): 0.6 ×10⁻⁶ cm/s; Papp B→A at 1 µM (MDR1 [6]): 62 ×10⁻⁶ cm/s; efflux ratio (MDR1 [7]): 104 |
| CS(=O)(=O)c1ccc(C2CC(c3ccccc3)=NN2C(=O)Nc2ccc(F)cc2)cc1 (stereo not given) | 40 nM | > 10000 nM | solubility [3]: < 1 µg/mL; solubility [4]: < 1 µg/mL |
| CS(=O)(=O)c1ccc(C2CC(c3ccncc3)=NN2C(=O)Nc2ccc(F)cc2)cc1 (stereo not given) | 410 nM | > 10000 nM |  |
| O=C(Nc1ccc(F)cc1)N1N=C(c2ccncc2)C[C@H]1c1ccc(F)cc1 | 21 nM | 5400 nM |  |
| COc1ccc(C2(CCO)CC(c3cccnc3)=NN2C(=O)Nc2ccc(Br)cc2)cc1 (stereo not given) | 140 nM | > 10000 nM |  |

Now from value to compound, other results behind:

| IC50 [1] | Structure (SMILES) | IC50 [2] | further results |
| --- | --- | --- | --- |
| 447 nM | COc1ccc(NC(=O)N2N=C(c3ccc(Br)cc3)CC2c2ccc(F)cc2)cc1 (stereo not given) | > 10000 nM | solubility [3]: < 1 µg/mL; solubility [4]: < 1 µg/mL |
| 120 nM | O=C(Nc1ccc(F)cc1)N1N=C(c2ccccc2)CC1(CCO)c1ccccc1 (stereo not given) | 1940 nM |  |
| 33 nM | COc1ccc([C@]2(CCO)CC(c3cccnc3)=NN2C(=O)Nc2ccc(Br)cc2)cc1 | 4800 nM |  |
| 410 nM | CC1CC(c2ccccc2)=NN1C(=O)Nc1ccc(F)cc1 (stereo not given) | 3900 nM |  |
| 613 nM | CCc1ccc(NC(=O)N2N=C(c3ccc(Br)cc3)CC2c2ccc(F)cc2)cc1 (stereo not given) | > 10000 nM |  |
| 55 nM | COc1ccc(C2=NN(C(=O)Nc3ccc(Cl)cc3)[C@](CCO)(c3cccnc3)C2)cc1 | 5700 nM | solubility [3]: 27 µg/mL (≈ 59.9 µM); solubility [4]: 14 µg/mL (≈ 31 µM); Papp A→B at 1 µM (MDR1 [5]): 5.3 ×10⁻⁶ cm/s; Papp B→A at 1 µM (MDR1 [6]): 90 ×10⁻⁶ cm/s; efflux ratio (MDR1 [7]): 17 |
| 110 nM | O=C(Nc1ccc(F)cc1)N1N=C(c2cc[n+]([O-])cc2)CC1c1ccc(F)cc1 (stereo not given) | > 10000 nM |  |
| 316 nM | O=C(NC1CCCCC1)N1N=C(c2ccc(Br)cc2)CC1c1ccc(F)cc1 (stereo not given) | 1340 nM |  |
| 46 nM | O=C(Nc1cccc(F)c1)N1N=C(c2ccc(Br)cc2)CC1c1ccc(F)cc1 (stereo not given) | > 10000 nM | IC50 [8]: > 10000 nM |
| 8.2 nM | CC(C)c1ccc(CC(=O)N[C@H](C)c2ccc(OCC(F)(F)F)cn2)cc1 [SUVECALTAMIDE] |  | IC50 [9]: 1.5 nM; IC50 [10]: 1.2 nM |
| 690 nM | Cc1ccc(C2(CCN3CCN(C)CC3)CC(c3ccccc3)=NN2C(=O)Nc2ccc(F)cc2)cc1 (stereo not given) | 3600 nM | solubility [3]: 477 µg/mL (≈ 955 µM); solubility [4]: 158 µg/mL (≈ 316 µM) |
| 70 nM | O=C(Nc1ccc(F)cc1)N1N=C(c2ccccc2)CC1(CO)c1ccc(F)cc1 (stereo not given) | 2650 nM | solubility [4]: 2 µg/mL (≈ 4.91 µM) |
| 281 nM | Fc1ccc(NC(=S)N2N=C(c3ccc(Br)cc3)CC2c2ccc(F)cc2)cc1 (stereo not given) | > 10000 nM |  |
| 320 nM | O=C(Nc1ccc(F)cc1)N1N=C(c2ccncc2)C[C@@H]1c1ccc(F)cc1 | 7800 nM |  |
| 430 nM | Cc1ccc(C2(CCN3CCOCC3)CC(c3ccccc3)=NN2C(=O)Nc2ccc(F)cc2)cc1 (stereo not given) | 5900 nM | solubility [3]: 371 µg/mL (≈ 762 µM); solubility [4]: 1 µg/mL (≈ 2.06 µM) |
| 393 nM | O=C(Nc1ccccn1)N1N=C(c2ccc(Br)cc2)CC1c1ccc(F)cc1 (stereo not given) | 2180 nM |  |
| > 10000 nM | O=C(Nc1ccccc1F)N1N=C(c2ccc(Br)cc2)CC1c1ccc(F)cc1 (stereo not given) | > 10000 nM | solubility [3]: < 1 µg/mL; solubility [4]: < 1 µg/mL |
| 202 nM | O=C(Nc1ccncc1)N1N=C(c2ccccc2)CC1c1ccc(F)cc1 (stereo not given) | 3090 nM |  |
| 73 nM | CC(C)(C)NC(=O)CN1CCC(CNC(=O)c2cc(F)cc(Cl)c2)CC1 [ULIXACALTAMIDE] |  | IC50 [9]: 86 nM; IC50 [10]: 37 nM |
